Activity calls are given as the source filed them. The rule behind the calls is not given here.
Assays:
[1] = system: MCF7; test: Cytotoxicity against human MCF7 cells after 72 hrs by MTT assay; assay type: functional, cell-based; details: MCF7, 72 h
[2] = system: A549; test: Cytotoxicity against human A549 cells after 72 hrs by MTT assay; assay type: functional, cell-based; details: A549, 72 h
[3] = system: DU-145; test: Cytotoxicity against human DU145 cells after 72 hrs by MTT assay; assay type: functional, cell-based; details: DU-145, 72 h
[4] = system: HepG2; test: Cytotoxicity against human HepG2 cells after 72 hrs by MTT assay; assay type: functional, cell-based; details: HepG2, 72 h
[5] = Cytotoxicity against human SH-SY5Y cells after 72 hrs by MTT assay; assay type: functional, cell-based
[6] = system: HepG2; test: Antitumor activity against human HepG2 cells transfected in nude mouse assessed as tumor growth regression at 10 mg/kg, iv administered from day 9 post-infection every other day for 7 times relative to negative control; assay type: functional
In short: (§1)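 HepG2 xenograft in mice, started 7–14 days after tumor cell inoculation (mice 18–22 g, tumors 140–160 mg). Dosing i.v. every other day, 7 doses, at 10 or 20 mg/kg; sorafenib and vehicle controls given the same way. Tumor dimensions recorded every two days. Growth regression expressed relative to vehicle control.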

[7] = system: HepG2; test: Antitumor activity against human HepG2 cells transfected in nude mouse assessed as tumor growth regression at 20 mg/kg, iv administered from day 9 post-infection every other day for 7 times relative to negative control; assay type: functional; in short: as §1
[8] = Cytotoxicity against human GES-1 cells after 48 hrs by MTT assay; assay type: cell-based; details: GES1, 48 h
[9] = system: Mus musculus; test: Toxicity in nude mouse transfected with human HepG2 cells assessed as decrease in body weight at 20 mg/kg, iv administered from day 9 every other day for 7 times relative to negative control; assay type: organism-based; parameters: dose 20 mg/kg, route intravenous; details: in vivo
In short: (§2)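 HepG2 tumor-bearing mice (18–22 g, tumors 140–160 mg, 7–14 days post-inoculation). Dosing i.v. every other day, 7 doses, at 10 or 20 mg/kg; sorafenib and vehicle controls given identically. Body weight recorded every two days; mean change compared with vehicle group.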

[10] = system: HepG2; test: Induction of apoptosis in human HepG2 cells after 48 hrs by Annexin V-FITC/propidium iodide staining-based flow cytometry; assay type: functional, cell-based
[11] = system: HepG2; test: Induction of apoptosis in human HepG2 cells assessed as early apoptotic cells at 2 uM after 48 hrs by Annexin V-FITC/propidium iodide staining-based flow cytometry (reference value: 0.86%); assay type: functional
[12] = system: HepG2; test: Cell cycle arrest in human HepG2 cells assessed as increase in G2/M phase accumulation at 2 to 4 uM after 48 hrs by propidium iodide staining-based flow cytometry; assay type: functional
In short: (§3)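 HepG2 seeded 3 × 10⁵/well, 24 h, then exposed to a range of concentrations for 48 h. Cells fixed in ice-cold 70% ethanol ≥24 h, PBS-washed, RNase A treated, PI-stained 30 min at 4 °C in the dark. DNA content by flow cytometry gives G1, S, G2/M and sub-G1 fractions; mean of three independent determinations.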

[13] = system: HepG2; test: Cell cycle arrest in human HepG2 cells assessed as increase in S phase accumulation after 48 hrs by propidium iodide staining-based flow cytometry; assay type: functional; in short: as §3
[14] = system: HepG2; test: Induction of apoptosis in human HepG2 cells assessed as early apoptotic cells at 4 uM after 48 hrs by Annexin V-FITC/propidium iodide staining-based flow cytometry (reference value: 0.86%); assay type: functional
[15] = system: HepG2; test: Induction of apoptosis in human HepG2 cells assessed as late apoptotic cells at 2 uM after 48 hrs by Annexin V-FITC/propidium iodide staining-based flow cytometry (reference value: 2.13%); assay type: functional
[16] = system: HepG2; test: Cell cycle arrest in human HepG2 cells assessed as increase in G2/M phase accumulation after 48 hrs by propidium iodide staining-based flow cytometry; assay type: functional; in short: as §3
[17] = system: HepG2; test: Cell cycle arrest in human HepG2 cells assessed as increase in S phase accumulation at 2 to 4 uM after 48 hrs by propidium iodide staining-based flow cytometry; assay type: functional; in short: as §3
[18] = system: HepG2; test: Induction of apoptosis in human HepG2 cells assessed as late apoptotic cells at 6 uM after 48 hrs by Annexin V-FITC/propidium iodide staining-based flow cytometry (reference value: 2.13%); assay type: functional
[19] = system: Mus musculus; test: Toxicity in nude mouse transfected with human HepG2 cells assessed as change in body weight at 10 mg/kg, iv administered from day 9 every other day for 7 times relative to negative control; assay type: organism-based; parameters: dose 10 mg/kg, route intravenous; details: in vivo; in short: as §2
[20] = system: HepG2; test: Induction of apoptosis in human HepG2 cells assessed as early apoptotic cells at 6 uM after 48 hrs by Annexin V-FITC/propidium iodide staining-based flow cytometry (reference value: 0.86%); assay type: functional
[21] = system: HepG2; test: Induction of apoptosis in human HepG2 cells assessed as late apoptotic cells at 4 uM after 48 hrs by Annexin V-FITC/propidium iodide staining-based flow cytometry (reference value: 2.13%); assay type: functional
[22] = system: HepG2; test: Cell cycle arrest in human HepG2 cells assessed as decrease in G1 phase accumulation at 2 to 4 uM after 48 hrs by propidium iodide staining-based flow cytometry; assay type: functional; in short: as §3
[23] = system: HepG2; test: Cell cycle arrest in human HepG2 cells assessed as increase in sub G1 phase accumulation after 48 hrs by propidium iodide staining-based flow cytometry; assay type: functional; in short: as §3

Compound | IC50 [1] | IC50 [2] | IC50 [3] | IC50 [4] | IC50 [5] | further results
COCCOc1cc2ncnc(Nc3cccc(N(CCCl)CCCl)c3)c2cc1OCCOC | > 100 µM | 77.4 µM | > 100 µM | 33.5 µM | 16.9 µM | 
COc1cc2ncnc(Nc3cccc(N(CCCl)CCCl)c3)c2cc1OC | > 100 µM | > 100 µM | > 100 µM | 17.4 µM | 12.4 µM | 
COc1cc2ncnc(Nc3ccc(N(CCCl)CCCl)cc3)c2cc1O | 41.9 µM | 53.4 µM | 75.2 µM | 46.7 µM | 43.9 µM | 
COc1cc2ncnc(Nc3ccc(N(CCCl)CCCl)cc3)c2cc1OC(C)=O | 28.9 µM | 28.8 µM | 49.2 µM | 47.1 µM | 17.4 µM | 
COc1cc2ncnc(Nc3ccc(N(CCCl)CCCl)cc3)c2cc1OC | 51.1 µM | > 100 µM | > 100 µM | 29.9 µM | 7.36 µM | 
COCCOc1cc2ncnc(Nc3ccc(N(CCCl)CCCl)cc3)c2cc1OCCOC | > 100 µM | > 100 µM | > 100 µM | 85 µM | 13.2 µM | 
COc1cc2ncnc(Nc3cccc(N(CCCl)CCCl)c3)c2cc1O | 67.4 µM | 33 µM | 41.5 µM | 23.3 µM | 21.1 µM | 
COCCOc1cc2ncnc(Nc3ccccc3N(CCCl)CCCl)c2cc1OCCOC | 97.7 µM | 33.1 µM | > 100 µM | 11.3 µM | 45.8 µM | 
COc1cc2ncnc(Nc3ccc(N(CCCl)CCCl)cc3)c2cc1OCCCN1CCOCC1 | 55 µM | 27.7 µM | 16.9 µM | 12.2 µM | 20.7 µM | 
CNC(=O)c1cc(Oc2ccc(NC(=O)Nc3ccc(Cl)c(C(F)(F)F)c3)cc2)ccn1 [SORAFENIB] | 11.3 µM | 27.7 µM | 24.9 µM | 8.42 µM | 19.5 µM | TGI [6]: Active; TGI [7]: Active; IC50 [8]: 15.8 µM; Activity [9]: Toxic
COc1cc2ncnc(Nc3ccccc3N(CCCl)CCCl)c2cc1OC | 89.2 µM | 81.5 µM | > 100 µM | 77.2 µM | 22.6 µM | 
COc1cc2ncnc(Nc3ccccc3N(CCCl)CCCl)c2cc1OC(C)=O | 57.1 µM | 62.9 µM | 99.4 µM | 48.4 µM | 28.2 µM | 
COc1cc2ncnc(Nc3cccc(N(CCCl)CCCl)c3)c2cc1OC(C)=O | 39.9 µM | 39.1 µM | 21.6 µM | 29.1 µM | 24 µM | 
COc1cc2ncnc(Nc3cccc(N(CCCl)CCCl)c3)c2cc1OCCCN1CCOCC1 | 10.5 µM | 6.71 µM | 20 µM | 3.06 µM | 8.6 µM | Activity [10]: Dose-dependent effect; Activity [11]: 4.58%; Activity [12]: Active; Activity [13]: Dose-dependent effect; inhibition in vivo at 10 mg/kg ([6]; HepG2, 216 h, read-out: TGI): 26.5%; Activity [14]: 9.26%; Activity [15]: 6.64%; Activity [16]: Dose-dependent effect; Activity [17]: Active; inhibition in vivo at 20 mg/kg ([7]; HepG2, 216 h, read-out: TGI): 47.3%; Activity [18]: 57.7%; Activity [19]: Non-toxic; Activity [20]: 17.9%; Activity [21]: 32.13%; Activity [22]: Active; Activity [23]: Dose-dependent effect; Activity [9]: Toxic
